The text below walks through data of ChEMBL document CHEMBL1151756, “Design, synthesis, and biological evaluation of N-carboxyphenylpyrrole derivatives as potent HIV fusion inhibitors targeting gp41” (J Med Chem, 2008).

Activity calls are given as the source filed them. No cut-off for these calls is given here.

Data set [1] has as its system Human immunodeficiency virus 1. Briefly: Antiviral activity against HIV1 3B in human MT2 cells assessed as inhibition of p24 antigen level after 4 days by ELISA. It counts as functional, organism-based. To be noted: Human immunodeficiency virus 1, 3B, MT2, 96 h. In a few lines: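 Medium then replaced without compound. Day 4 post-infection, supernatants lysed with 5% Triton X-100; p24 measured by sandwich ELISA with HIVIG capture, anti-p24 mAb, TMB, A450, and a recombinant p24 standard curve. Triplicates; EC50 calculated from percent inhibition.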

For data set [2], the system named is MT2. Put plainly: Cytotoxicity against human MT2 cells after 4 days by XTT assay. It counts as cell-based. To be noted: mt2, 96 h. In a few lines:
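XTT assay: MT-2 cells (5 × 10⁵/mL) incubated with compound at graded concentrations at 37 °C for 4 days. XTT (1 mg/mL) containing 0.02 μM PMS then added, and A450 read after 4 h. CC50 calculated.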

Data set [3] deals with Human immunodeficiency virus 1. Briefly: Antiviral activity against HIV1 3B in human MT2 cells assessed as reduction of virus-induced cytopathogenicity. It counts as functional, organism-based.
Data set [4] can be described thus: Inhibition of HIV1 3B gp41 six-helix bundle formation after 30 mins by sandwich ELISA.
Data set [5] in a line: Selectivity index, ratio of CC50 for human MT2 cells to EC50 for HIV1 3B. The settings on record: read-out: Ratio CC50/EC50. Type of data set: toxicity, cell-based.

For the molecule `Cc1ccc(C)n1-c1ccc(O)c(C(=O)O)c1`, the concentration giving a half-maximal response (EC50) in data set [1] turned out to be 0.69 µM. In data set [2], half-maximal cytotoxicity (CC50) was put at 133 µM. Moreover, in data set [3], the outcome was Active. This molecule gave a half-maximal inhibitory concentration (IC50) in data set [4] of 37.4 µM.
Regarding `O=C(O)c1ccc(-n2cccc2)cc1`, the concentration giving a half-maximal response (EC50) in data set [1] was 69.2 µM. This molecule returned a concentration for half-maximal inhibition (IC50) in data set [4] of 129 µM.
Regarding `Cc1ccc(C)n1-c1cccc(C(=O)O)c1`, the concentration for a half-maximal effect (EC50) in data set [1] stood at 11.8 µM. The cytotoxic concentration (CC50) in data set [2] turned out to be 88.4 µM. In addition, the selectivity ratio in data set [5] was found to be 7.49. In addition, the IC50 in data set [4] is 42.2 µM.
For the molecule `O=C(O)c1ccc(N2C(=O)C=CC2=O)cc1`, the EC50 in data set [1] was determined as 205 µM. For the same molecule, the CC50 in data set [2] is above 400 µM. Further, in data set [5], the selectivity ratio is above 1.95. The molecule also yielded an IC50 in data set [4] above 1000 µM.
For `Nc1nnc(-c2ccc(C(=O)O)cc2)s1`, the EC50 in data set [1] is above 400 µM. The same molecule returned a CC50 in data set [2] above 400 µM. The same molecule displayed an IC50 in data set [4] above 1000 µM.
On to `O=C(O)c1ccc(Cn2cccc2)cc1`, for which, in data set [1], the 50% effective concentration (EC50) is 63.9 µM. The molecule also registered a half-maximal inhibitory concentration (IC50) in data set [4] of 157 µM.
For the molecule `O=C(O)c1ccc(N2C(=O)CSC2=S)cc1`, the half-maximal effective concentration (EC50) in data set [1] is 258 µM. Further, the CC50 in data set [2] stood at 143 µM. Besides, the selectivity ratio in data set [5] stood at 0.56. In data set [4], the IC50 was above 1000 µM.
On to `O=C(O)Cc1ccc(-n2cccc2)cc1`, for which, in data set [1], the concentration giving a half-maximal response (EC50) came out at 371 µM.
For the molecule `O=C(O)c1cccc(-c2noc(C(F)(F)F)n2)c1`, the EC50 in data set [1] was above 400 µM. In data set [2], the cytotoxic concentration (CC50) is above 400 µM. For the same molecule, the concentration for half-maximal inhibition (IC50) in data set [4] is above 1000 µM.
Regarding `O=C(O)c1ccc(N2C(=O)C=CC2=O)cc1O`, the 50% effective concentration (EC50) in data set [1] is above 400 µM. In data set [2], this molecule came in with a CC50 above 400 µM. The molecule also came in with an IC50 in data set [4] above 1000 µM.
As for `Cc1ccc(C)n1-c1ccc(S(N)(=O)=O)cc1`, the concentration giving a half-maximal response (EC50) in data set [1] stood at 99.1 µM. Moreover, the CC50 in data set [2] turned out to be 117 µM. Besides, in data set [5], the selectivity ratio came out at 1.18. The molecule further had a half-maximal inhibitory concentration (IC50) in data set [4] of 182 µM.
As to `O=C(O)c1ccc(-c2noc(CO)n2)cc1`, the half-maximal effective concentration (EC50) in data set [1] turned out to be 153 µM. Further, the midpoint of cytotoxicity in data set [2], the CC50, lay at 455 µM. In addition, in data set [5], the selectivity ratio worked out at 2.98. In data set [4], this molecule came in with an IC50 of 26.4 µM.
As for `COC(=O)c1ccc(-n2c(C)ccc2C)cc1O`, in data set [1], the EC50 was determined as 59.1 µM. This molecule displayed a 50% cytotoxic concentration (CC50) in data set [2] of 88.9 µM. Also, the selectivity ratio in data set [5] was found to be 1.5. The molecule further had an IC50 in data set [4] of 287 µM.
The like results for `c1cc(-c2nnn[nH]2)cc(-n2cccc2)c1` were, in that order, 41 µM, 436 µM, 10.6 and 226 µM.
As to `O=C(O)c1cccc(-n2cccc2)c1`, the EC50 in data set [1] was 44.8 µM. In data set [2], this molecule returned a half-maximal cytotoxic concentration (CC50) of 302 µM. Further, in data set [5], the selectivity ratio was 6.74. Besides, the concentration for half-maximal inhibition (IC50) in data set [4] is 211 µM.
As to `CCOC(=O)c1ccc(-c2noc(CO)n2)cc1`, the EC50 in data set [1] was 373 µM. In addition, the 50% cytotoxic concentration (CC50) in data set [2] turned out to be 385 µM. In addition, in data set [5], the selectivity ratio amounted to 1.03. Also, inhibition in data set [4] was half-maximal at 178 µM (IC50).
On to `COc1ccc(N2C(=O)CSC2=S)cc1`, for which the EC50 in data set [1] is 63.4 µM. For the same molecule, it took 89.6 µM to reach half-maximal cytotoxicity in data set [2] (CC50). Moreover, the selectivity ratio in data set [5] was 1.41. Also, in data set [4], the IC50 was above 1000 µM.
The corresponding values for `O=C1CSC(=S)N1c1ccc(O)cc1` are 35.7 µM, 84.9 µM, 2.38 and above 1000 µM.
Consider `COC(=O)c1ccc(-c2noc(CSC#N)n2)cc1`, for which the EC50 in data set [1] came out at 11 µM. Besides, the CC50 in data set [2] came to 43.7 µM. The selectivity ratio in data set [5] was determined as 3.99. Half-maximal inhibition in data set [4] (IC50) required 171 µM.
On to `O=C(O)c1ccc(-c2noc(CCl)n2)cc1`, for which, in data set [1], the 50% effective concentration (EC50) was 3.91 µM. The CC50 in data set [2] was determined as 64 µM. Moreover, the selectivity ratio in data set [5] came out at 16.4. For the same molecule, in data set [4], the IC50 is above 420 µM.
In data set [2], `O=C(O)c1cc(-n2cccc2)ccc1Cl` displayed a CC50 of 336 µM. In data set [4], this molecule had a half-inhibitory concentration (IC50) of 58.7 µM.
Turning to `O=C1CSC(=S)N1c1cccc(C(F)(F)F)c1`, in data set [1], the concentration giving a half-maximal response (EC50) turned out to be 116 µM. The molecule also registered a CC50 in data set [2] of 85.4 µM. In addition, the selectivity ratio in data set [5] was determined as 0.74. For the same molecule, the IC50 in data set [4] was above 1000 µM.
The corresponding values for `N#CSCc1nc(-c2ccc(C(=O)O)cc2)no1` are 68 µM, 383 µM, 5.64 and 178 µM.
On to `COC(=O)c1ccc(N2C(=O)C=CC2=O)cc1O`, for which, in data set [1], the half-maximal effective concentration (EC50) turned out to be 39.4 µM. In data set [2], this molecule registered a CC50 of 66.2 µM. Also, the selectivity ratio in data set [5] came out at 1.68. The 50% inhibitory concentration (IC50) in data set [4] came out at 101 µM.
Turning to `COC(=O)c1ccc(-n2cccc2)cc1O`, the half-maximal effective concentration (EC50) in data set [1] turned out to be 35.4 µM. This molecule also displayed a cytotoxic concentration (CC50) in data set [2] of 379 µM. In addition, in data set [5], the selectivity ratio was 10.7.
With `COC(=O)c1ccc(-c2noc(CCl)n2)cc1`, the concentration for a half-maximal effect (EC50) in data set [1] is 41.4 µM. For the same molecule, the half-maximal cytotoxic concentration (CC50) in data set [2] was found to be 14.2 µM. Besides, the selectivity ratio in data set [5] worked out at 0.34. For the same molecule, the IC50 in data set [4] was above 395 µM.
The corresponding values for `Cc1ccc(C)n1-c1ccc(Cl)c(C(=O)O)c1` are 1.52 µM, 211 µM, 139 and 78.7 µM.
In the case of `Cc1ccc(C)n1-c1ccc(C(=O)O)cc1`, the EC50 in data set [1] worked out at 174 µM. Besides, the CC50 in data set [2] came out at 136 µM. In data set [5], the selectivity ratio turned out to be 0.78. Further, half-maximal inhibition in data set [4] (IC50) was put at 189 µM.
On to `Cc1ccc(C)n1-c1cccc(-c2nnn[nH]2)c1`, for which, in data set [1], the EC50 is 7.7 µM. For the same molecule, in data set [2], the CC50 came to 249 µM. Also, the selectivity ratio in data set [5] was determined as 32.4. In data set [4], this molecule had an IC50 of 25.6 µM.
On to `Cc1ccc(C)n1-c1ccc(Cl)cc1C(=O)O`, for which the EC50 in data set [1] was found to be 8.56 µM. In addition, the IC50 in data set [4] stood at 60.3 µM.
Regarding `Cc1ccc(C)n1-c1ccc(CC(=O)O)cc1`, the concentration giving a half-maximal response (EC50) in data set [1] worked out at 2.1 µM. In data set [2], this molecule showed a half-maximal cytotoxic concentration (CC50) of 204 µM. In data set [5], the selectivity ratio is 97.1. Besides, the half-inhibitory concentration (IC50) in data set [4] amounted to 225 µM.
As to `O=C(O)c1cc(-n2cccc2)ccc1O`, the half-maximal effective concentration (EC50) in data set [1] was determined as 9.66 µM. The IC50 in data set [4] is 48.7 µM.
For `O=C(O)c1cc(N2C(=O)CSC2=S)ccc1O`, the EC50 in data set [1] was found to be 166 µM. In data set [2], this molecule yielded a CC50 of 152 µM. In addition, the selectivity ratio in data set [5] amounted to 0.92. The molecule further showed a half-maximal inhibitory concentration (IC50) in data set [4] above 1000 µM.
As to `O=C(O)c1ccc(-n2cccc2)cc1O`, the EC50 in data set [1] worked out at 81.7 µM. In data set [2], this molecule displayed a cytotoxic concentration (CC50) of 443 µM. Also, the selectivity ratio in data set [5] was found to be 5.42. Besides, the half-maximal inhibitory concentration (IC50) in data set [4] worked out at 70.8 µM.
Take `O=C(O)c1cccc(-c2noc(CCl)n2)c1`: the EC50 in data set [1] came to 57.7 µM. The molecule also returned a half-maximal cytotoxic concentration (CC50) in data set [2] of 64.9 µM. Also, the selectivity ratio in data set [5] amounted to 1.12. This molecule also showed an IC50 in data set [4] of 346 µM.
On to `COC(=O)c1ccc(-c2noc(CBr)n2)cc1`, for which the 50% effective concentration (EC50) in data set [1] was determined as 88 µM. This molecule returned a CC50 in data set [2] of 32.7 µM. In addition, in data set [5], the selectivity ratio came to 0.37. In data set [4], this molecule had a half-inhibitory concentration (IC50) above 337 µM.
The corresponding values for `O=C(O)c1cccc(N2C(=O)CSC2=S)c1` are 204 µM, 165 µM, 0.81 and above 1000 µM.
For the molecule `O=C(O)c1ccc(-c2noc(CBr)n2)cc1`, the EC50 in data set [1] was 127 µM. This molecule showed a cytotoxic concentration (CC50) in data set [2] of 81.9 µM. Also, the selectivity ratio in data set [5] was determined as 0.64. Moreover, in data set [4], the IC50 was above 353 µM.
Turning to `O=C(O)c1cc(N2C(=O)CSC2=S)ccc1Cl`, the EC50 in data set [1] amounted to 179 µM. The molecule also displayed a half-maximal cytotoxic concentration (CC50) in data set [2] of 155 µM. Also, the selectivity ratio in data set [5] came to 0.87. Also, the IC50 in data set [4] was above 1000 µM.
With `O=C(O)c1ccc(-c2noc(C(F)(F)F)n2)cc1`, in data set [1], the concentration giving a half-maximal response (EC50) is 3.06 µM. The same molecule returned a 50% cytotoxic concentration (CC50) in data set [2] of 82.2 µM. The selectivity ratio in data set [5] was 26.9. The molecule further returned an IC50 in data set [4] of 224 µM.
